Source: PubChem (several laboratories)
IDE cell inh: human IDE inhibitors in live cells, primary screen, fluorescence polarization, HEK cells, FAbetaB substrate | Insulin-degrading enzyme (Homo sapiens), P14735 | FAbetaB cleavage | inhibition, % at 5.59 µM | hit rate 0.41% among 320,000 | AID 434962, 2010;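 active = percent inhibition above the average of all tested compounds plus 3 SD, set per screening campaign, cut at about 16% in these data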;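 also: IDE supplied by intact live HEK cells; FP after avidin binding of uncleaved biotin substrate so inhibition keeps polarization high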
TPT1 inhibitor: Candida albicans TPT1 enzyme inhibitors, primary screen, biochemical, fluorescence polarization; tRNA 2'-phosphotransferase TPT1 (Candida albicans SC5314); recombinant caTPT1, FP RNA substrate dephosphorylation; inhibition, % at 5 µM; hit rate 0.81% among 300,000; AID 1962, 2009;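 active = inhibition above the mean of all tested compounds plus 3 SD, set per screening campaign, cut at about 24% in these data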
IDE act: human IDE activators in live cells, primary screen, fluorescence polarization, HEK cells, FAbeta-B substrate | activation, % at 5.96 µM | Insulin-degrading enzyme (Homo sapiens), P14735 | hit rate 0.073% among 340,000 | AID 493087, 2011 | FAbeta-B cleavage; 0% vehicle, 100% cell-free pure enzyme wells;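 active = activation above the mean of all tested compounds plus 3 SD, set per screening campaign, cut at about 17% in these data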
CSN deneddyl inh: inhibitors of CSN-mediated cullin deneddylation, primary screen, biochemical, fluorescence polarization, uHTS. COP9 signalosome complex subunit 5 (Homo sapiens), Q92905. Purified CSN, SCF-Nedd8-OG deneddylation. inhibition, % at 12.5 µM. hit rate 0.38% among 360,000;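 active = pattern-corrected inhibition above about 35%, with an unprinted fluorescence ratio check between 0.5 and 1.5, limit read from the data, passing the limit was not always enough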
Target sequence (Q92905 whole entry, looked up, one chain of several): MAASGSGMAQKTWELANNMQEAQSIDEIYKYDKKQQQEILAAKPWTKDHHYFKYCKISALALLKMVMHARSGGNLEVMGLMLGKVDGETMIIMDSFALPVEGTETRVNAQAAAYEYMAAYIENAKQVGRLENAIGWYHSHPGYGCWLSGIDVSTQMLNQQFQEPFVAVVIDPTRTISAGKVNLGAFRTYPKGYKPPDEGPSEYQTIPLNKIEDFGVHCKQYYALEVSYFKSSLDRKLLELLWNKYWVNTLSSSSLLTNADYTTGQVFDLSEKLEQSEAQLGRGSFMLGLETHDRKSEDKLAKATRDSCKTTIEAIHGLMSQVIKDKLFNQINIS
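Assay system: purified human Csn5 enzyme expressed in HEK293T cells; Input: 0.24 nM Csn5 enzyme, final concentration; Reagent: 10 nM SCFSkp2-Nedd8OG; Compound dosing: 12.5 µM single point; Times: reaction 90 min, room temperature; Technique: fluorescence polarization readout.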
TbMetRS inhib: T. brucei MetRS inhibitors, primary screen, biochemical, luminescence; methionyl-tRNA synthetase (Trypanosoma brucei brucei); purified T. brucei MetRS, ATP depletion, Kinase-Glo luminescence; inhibition, % at 11.9 µM; hit rate 0.4% among 360,000; AID 624268, 2012;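 active = inhibition above a per-plate cutoff of the control wells' mean inhibition plus 3 SD, cut at about 5.5% in these data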
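Material: parasite MetRS enzyme / Replication: singlicate, one well per compound / Signal: luminescence of leftover ATP / Schedule: 2 h aminoacylation at 25 °C after 15 min preincubation / Medium: HEPES-MgCl2-KCl buffer plus DTT, spermine, BSA, pyrophosphatase / Doses: 11.9 µM single point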
HNF4A DNA FP: change in binding of human HNF4A to DNA, primary screen, biochemical, fluorescence polarization, FITC-DNA | Hepatocyte nuclear factor 4-alpha (Homo sapiens), P41235 | 1 h | activity change, % at 10 µM | hit rate 0.3% among 360,000; in the data active = activity change above about 30%, passing the limit was not always enough
Tb MetRS conf: T. brucei MetRS inhibitors, confirmation, biochemical, luminescence. inhibition, % at 11.9 µM. T. brucei MetRS enzyme, luminescence (ATP depletion). hit rate 93% among 1,400. shares compounds with TbMetRS inhib; in the data active = inhibition above about 7%
Jurkat tox: Jurkat T cell cytotoxicity, cytotoxicity control for T. brucei MetRS inhibitor project, luminescence, high throughput | hit rate 12% among 1,400 | inhibition, % at 8.3 µM | AID 624413, 2012 | shares compounds with TbMetRS inhib | Jurkat cells viability, ATP luminescence; in the data active = inhibition above about 15%
Tb MetRS inh FP: T. brucei MetRS inhibitors, orthogonal assay for T. brucei MetRS inhibitor project, biochemical, fluorescence polarization. shares compounds with TbMetRS inhib. purified T. brucei MetRS. inhibition, % at 11.9 µM. hit rate 44% among 1,400. AID 651607, 2012; in the data active = inhibition above about 17%
Each line names hits and unclear results; the compound was inactive in the other large screens (follow-up assays come after a bar, where shown). An excerpt weighted towards active compounds, which were near 1.7% of everything screened.

O=C(NCc1ccc2c(c1)OCO2)c1ccc(COc2cc(Cl)ccc2Cl)o1	TbMetRS inhib 8.1 | Tb MetRS conf 15 | Jurkat tox inactive | Tb MetRS inh FP inactive
O=C(CNc1cc(S(=O)(=O)N2CCOCC2)ccc1NCC1CCCO1)Nc1cccc(F)c1 (stereo not given)	TbMetRS inhib 14.3 | Tb MetRS conf 9.1 | Jurkat tox inactive | Tb MetRS inh FP inactive
Cc1cc(C)n(CCNC(=O)[C@H]2O[C@@H](n3ccc(=O)[nH]c3=O)[C@H](O)[C@@H]2O)n1	none (no result: IDE cell inh, TPT1 inhibitor, IDE act)
COc1ccc(C2CC(c3ccc(Cl)cc3Cl)n3nc(N)nc3N2)cc1 (stereo not given)	none
CCc1cccc(C)c1NC(=O)CCN1C(=O)NC(C)(C)C1=O	none (no result: TPT1 inhibitor)
Cc1ccc2nc(N/C(=N/S(=O)(=O)c3cccs3)c3ccccc3Cl)sc2c1	TbMetRS inhib 6.8 | Tb MetRS conf 13 | Jurkat tox inactive | Tb MetRS inh FP inactive
CC(C)=CCC12Oc3cc(O)ccc3C1(O)Oc1cc(O)c([C@H]3C=C(C)CC(c4ccc(O)cc4O)[C@H]3C(=O)c3ccc(O)cc3O)c(O)c1C2=O (stereo not given in full)	none (no result: IDE act, CSN deneddyl inh, TbMetRS inhib, HNF4A DNA FP)
O=C(Nc1cccnc1)c1ccc(COc2cc(Cl)ccc2Cl)o1	TbMetRS inhib 6.8 | Tb MetRS conf 15 | Jurkat tox inactive | Tb MetRS inh FP 18
Cc1ccc(Nc2c(-c3ccc(N4CCOCC4)cc3)nc3ncccn23)c(C)c1	none
O=C(COC(=O)c1cc(=O)[nH]c2ccccc12)Nc1ccccc1F	none (no result: TPT1 inhibitor)
CC(=Nc1ccccc1)C1=C(O)COC1=O	none
CCO[C@@H]1OC(C(=O)NCc2nc3ccccc3[nH]2)=C[C@H](c2ccccc2)[C@H]1CCCO	TbMetRS inhib 8.6 | Tb MetRS conf 38.4 | Jurkat tox inactive | Tb MetRS inh FP 19.6
CCc1cccc(C)c1NC(=O)CN1CCN(S(=O)(=O)c2ccc(C(C)(C)C)cc2)CC1	none
CCOC(=O)CC1(C)Sc2ccccc2N1S(=O)(=O)c1ccc(C)cc1 (stereo not given)	none (no result: IDE cell inh, TPT1 inhibitor, IDE act)
O=C(c1ccccc1)c1ccc(-n2cnnc2)c([N+](=O)[O-])c1	TbMetRS inhib 24.1 | Tb MetRS conf 44.3 | Jurkat tox inactive | Tb MetRS inh FP 25.9
O=C(C/C=N\OCc1ccc([N+](=O)[O-])cc1)Nc1ccccc1	TbMetRS inhib 12.7 | Tb MetRS conf 31.3 | Jurkat tox inactive | Tb MetRS inh FP inactive
O=C(NCc1cccs1)c1ccccc1	none
COc1ccc(C2CC(c3ccc(Cl)cc3Cl)Nc3nc(N)nn32)cc1 (stereo not given)	TbMetRS inhib 7.5 | Tb MetRS conf 14.5 | Jurkat tox inactive | Tb MetRS inh FP inactive
CCO[C@@H]1OC(C(=O)NCc2nc3ccccc3[nH]2)=C[C@H](c2csc3ccccc23)[C@H]1CCCO	TbMetRS inhib 86 | Tb MetRS conf 93 | Jurkat tox inactive | Tb MetRS inh FP 97
N#C/C(=N\Nc1cc(Cl)cc(Cl)c1)c1nnc2n1CCCCC2	TbMetRS inhib 24.0 | Tb MetRS conf 39.8 | Jurkat tox inactive | Tb MetRS inh FP 26.2
Cc1c(-c2ccc(Br)cc2)nc2ccccn12	TbMetRS inhib 11.8 | Tb MetRS conf 22.6 | Jurkat tox inactive | Tb MetRS inh FP inactive
CC1(C)O[C@@H]2[C@H](O1)[C@@H](CO)O[C@H]2n1ccc(=O)[nH]c1=O	none (no result: TPT1 inhibitor)
CCCc1cc(=O)oc2cc(OCC(=O)NCc3cccs3)ccc12	none
CN(c1cccc(Cl)c1)S(=O)(=O)c1cccc(C(=O)Nc2nc3ccccc3[nH]2)c1	TbMetRS inhib 33.0 | Tb MetRS conf 44.1 | Jurkat tox 67.9 | Tb MetRS inh FP 21.9
O=C(CNc1cc(S(=O)(=O)N2CCOCC2)ccc1N1CCCC1)Nc1ccc(Cl)cc1	TbMetRS inhib 47.9 (no result: IDE cell inh, TPT1 inhibitor) | Tb MetRS conf 65.4 | Jurkat tox inactive | Tb MetRS inh FP 35.3
O=Cc1cc([N+](=O)[O-])ccc1N1CCN(Cc2ccc3c(c2)OCO3)CC1	TbMetRS inhib 8.1 | Tb MetRS conf 18.0 | Jurkat tox inactive | Tb MetRS inh FP inactive
Cc1ccc(Nc2nc3ccccc3[nH]2)nc1	TbMetRS inhib 8.1 | Tb MetRS conf 25.7 | Jurkat tox inactive | Tb MetRS inh FP inactive
Cc1cc(C)cc(C(O)c2ncc(-c3ccc4ccccc4c3)[nH]2)c1 (stereo not given)	TbMetRS inhib 7.5 (no result: IDE cell inh, TPT1 inhibitor, IDE act) | Tb MetRS conf 29.7 | Jurkat tox inactive | Tb MetRS inh FP 17.5
C[C@H](O)[C@@H]1C(=O)N2CCc3c([nH]c4ccccc34)[C@@H]2C[C@@H]1N(C)C(=O)c1cc(Cl)cc(Cl)c1	TbMetRS inhib 13 (no result: IDE cell inh, TPT1 inhibitor, IDE act) | Tb MetRS conf 46 | Jurkat tox inactive | Tb MetRS inh FP 20
CC(=O)C1=C(O)C(=O)N(c2ccc(O)cc2)C1c1ccccc1Cl (stereo not given)	none
O=C(NN1CCOCC1)c1ccc(Cl)s1	none
Cc1cc(OCC(=O)OCC(=O)Nc2ccc(Cl)cn2)ccc1Cl	none (no result: TPT1 inhibitor)
O=C(CN(C(=O)c1csnn1)c1ccc2c(c1)OCCO2)NCc1ccccc1	none
OC(c1ccc(Cl)c(Cl)c1)c1ncc(-c2cccc(F)c2)[nH]1 (stereo not given)	none (no result: IDE cell inh, TPT1 inhibitor, IDE act)
CO[C@@H]1CN(C)C(=O)c2ccc(NS(=O)(=O)c3c(C)noc3C)cc2OC[C@@H](C)NC[C@@H]1C	none (no result: IDE cell inh, TPT1 inhibitor, IDE act)
O=C(CC[C@H]1O[C@@H](n2ccc(=O)[nH]c2=O)[C@H](O)[C@@H]1O)N[C@H](Cc1ccccc1)C(=O)NCC1CCCO1 (stereo not given in full)	none (no result: IDE cell inh, TPT1 inhibitor, IDE act)
O=C1CC(N(O)c2ccccc2)C(=O)N1c1cc(Cl)cc(Cl)c1 (stereo not given)	TbMetRS inhib 12.5 | Tb MetRS conf 65.0 | Jurkat tox inactive | Tb MetRS inh FP 28.4
